# S1P4 agonist – activates the human S1P4 receptor | O95977 | S1P4-expressing cell line, agonist reporter assay | activation, % at 4.98 µM | 220,000 compounds, 0.35% hits; in the data active means activation above about 11%;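 further: 0% = DMSO vehicle and 100% = reference agonist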
# Target sequence (O95977 whole entry, looked up): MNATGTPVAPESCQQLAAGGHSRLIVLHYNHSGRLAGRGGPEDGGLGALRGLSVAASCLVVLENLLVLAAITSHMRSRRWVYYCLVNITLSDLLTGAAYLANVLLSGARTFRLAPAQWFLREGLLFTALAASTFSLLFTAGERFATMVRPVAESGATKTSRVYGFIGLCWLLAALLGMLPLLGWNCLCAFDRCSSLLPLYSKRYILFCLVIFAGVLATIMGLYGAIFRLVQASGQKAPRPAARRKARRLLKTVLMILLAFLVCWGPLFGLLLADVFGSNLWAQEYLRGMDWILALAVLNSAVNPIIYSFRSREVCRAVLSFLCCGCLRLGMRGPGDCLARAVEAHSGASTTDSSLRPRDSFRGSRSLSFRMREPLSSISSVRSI
# S1P3 antagonist – blocks the human S1P3 receptor | Q99500 | inhibition, % at 4.98 µM | CHO S1P3 NFAT-BLA reporter, FRET fluorescence, antagonist mode | 170,000 compounds, 0.27% hits | AID 485;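 active means inhibition above the plate cutoff, the mean inhibition of test wells on that plate plus 3 SD, cut at about 28% in these data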;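 further: cells challenged with S1P at its EC80 of 0.8 µM; blue over green emission ratio from cleaved BLA substrate after 4 h stimulation; 0% = S1P-stimulated wells and 100% = unstimulated DMSO-only wells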
# Dynein cargo inh – dynein cargo transport inhibition. z-score, hits read low. 220,000 compounds, 0.47% hits. 3617.4 mouse cells, GR-EGFP nuclear translocation imaging; test concentration mostly 20 µM; stimulated with dexamethasone, 1 µM; stronger effect = lower value;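 active means plate z-score of nuclear minus cytoplasmic receptor signal below a set negative limit, without overly bright fluorescence or cell loss, cut at about -3.5 in these data, passing the limit was not always enough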;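 further: z-score of nuclear minus cytoplasmic ring GR-EGFP intensity difference per well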
#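 medium = tetracycline-free induction medium containing charcoal-stripped FBS | also added = 1.0 µM final dexamethasone stimulus | schedule = 48 h induction, 1 h compound, 30 min dex at 37 °C | technique = fixed, Hoechst-stained cells imaged at 10x for EGFP | measure = GR-EGFP nuclear translocation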
# Hsp70 activator – transcriptional activators of Hsp70 | AID 1203 | 200,000 compounds, 0.04% hits | HeLa Hsp70 promoter luciferase reporter, luminescence; scaled: vehicle 0, proteasome-inhibitor control 100% | activation, % at 10 µM;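 active means activation above the mean across all tested compounds plus 3 SD, cutoff set per campaign, cut at about 5.5% in these data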;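 further: 100% = MG132 at 30 µM as the positive control and 0% = DMSO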
# MDM2 E3 inh – blocks human Mdm2 ubiquitin ligase activity; Q00987; cell-based MDM2 ubiquitination luciferase reporter, 2 h; 0 = plate control, 100 = twice control, blank-subtracted; signal enhancement, % at 5 µM; 210,000 compounds, 0.11% hits;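 active means signal enhancement of 30% or more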;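 further: luminescence tracks abundance of the self-degrading MDM2-luciferase fusion protein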
#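 Assay system: mammalian cells stably expressing self-ubiquitinating, self-degrading MDM2 E3–luciferase fusion. Quantity: 2000 cells in each well. Medium: DMEM culture medium. Compound dosing: single-point 5 µM. Timing: cell settling 4 h, compound treatment 2 h, both 37 °C. Technique: luciferase luminescence. Read-out basis: percent signal gain over controls, blank-subtracted. Benchmarks: plate controls and plate blanks.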
# S1P4 antagonist – antagonists of human S1P4 receptor. O95977. S1P4-expressing cells, antagonist mode, reporter read-out. inhibition, % at 4.98 µM. 220,000 compounds, 0.26% hits. AID 1510; in the data active means inhibition above about 29%;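 further: 0% = wells stimulated with agonist and 100% = vehicle wells without agonist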
# S1P4 antag cf – human S1P4 antagonism, confirmation; shares compounds with S1P4 antagonist; S1P4-expressing cell line, antagonist mode, reporter read-out; inhibition, % at 4.98 µM; 520 compounds, 71% hits; AID 1524; in the data active means inhibition above about 30%
# S1P1 antag – blocks human S1P1, counter-screen for S1P4 antagonists. shares compounds with S1P4 antagonist. cell-based S1P1 antagonist counterscreen, inhibition. inhibition, % at 4.98 µM. 520 compounds, 37% hits; in the data active means inhibition above about 40%;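 further: receptor stimulated with S1P near its EC80; 0% = agonist stimulated wells and 100% = vehicle only wells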
# Active calls of the source: *; . = no result shown. The list is not random: actives were taken first. Their share in the collection is about 1.3%.
SMILES,S1P4 agonist,S1P3 antagonist,Dynein cargo inh,Hsp70 activator,MDM2 E3 inh,S1P4 antagonist,S1P4 antag cf,S1P1 antag
Cc1c(O)ccc(NC(=O)/C=C/c2ccccc2)c1C,-1,10,-0.48,0,-5,57*,61*,13
N=c1n(CCN2CCCCC2)c2ccccc2n1CC(O)c1ccc(Cl)c(Cl)c1 (stereo not given),-3,.,-3.3,0,-1,55*,58*,59*
O=[N+]([O-])c1ccc(Sc2cccc[n+]2[O-])c2nonc12,0,22,10,.,-69,91*,114*,37
COc1ccc(C(=O)C(CCC(CNC(C)(C)C)C(=O)c2ccc(OC)cc2)CNC(C)(C)C)cc1 (stereo not given),-6,18,-2.1,0,-15,73*,37*,22
O=C(/C=C/c1ccccc1)NC1CCCc2ccccc21 (stereo not given),-1,-1,1.3,0,-25,54*,54*,-21
CCC(=O)Oc1ccc2c(c1)O/C(=C\c1ccco1)C2=O,0,-7,0.28,.,2,29*,37*,31
CCOC(=O)c1sc(-c2ccccn2)nc1C,0,2,-0.44,1,-4,12,.,.
CC(=O)NCCc1c[nH]c2ccc(OCC(O)CNC(C)(C)C)cc12 (stereo not given),0,-21,0.59,.,-9,-24,.,.
CN(C)c1ccc(C(=O)NC2CCCc3ccccc32)cc1 (stereo not given),-1,-6,-0.14,0,-1,48*,56*,-10
Cc1ccc2nc(Cl)c(/C=C/C(=O)c3ccco3)cc2c1,1,1,-0.61,.,-4,3,.,.
CC/C(C)=N\Nc1nc(-c2cc3cc(OC)ccc3oc2=O)cs1,4,6,-1.1,.,-11,-13,.,.
COc1cccc(SCC2CSc3nc4ccccc4c(=O)n32)c1 (stereo not given),0,9,1.3,0,-16,-8,.,.
Cc1nnc(Cl)c2nn(-c3ccccc3F)c(C)c12,0,-4,-0.51,0,1,-5,.,.
CN(C(=O)C(Cl)Cl)c1ccc(OC(=O)c2ccco2)cc1,-1,-25,1.4,0,.,33*,34*,18
c1ccc(C2=Nn3c(nnc3-c3ccco3)SC2)cc1,0,-1,1.1,0,-2,-8,.,.
O=C(/C=C/c1ccc(Br)cc1)c1ccco1,-1,-1,-2,0,-5,54*,81*,18
O=C(NCc1ccco1)c1ccccc1-c1nc(-c2ccccc2)no1,1,.,-1,0,-17,30*,-2,-2
Cc1cccc(OCCSc2nc(N)cc(N)n2)c1,0,-13,-0.42,.,-6,1,.,.
COc1cc(CNc2ncnc3c2[nH]c2ccc(C)cc23)cc(OC)c1,0,14,-0.65,.,-4,1,.,.
O=C(COC(=O)c1ccncc1)NCc1ccccc1,-3,10,-0.78,0,11,-6,.,.
O=C(Nc1cccc2ccccc12)/C(Cl)=C/c1ccccc1,-1,.,0.43,0,2,61*,68*,17
CCCCNC(=O)CN1C(=O)c2cccc(N)c2C1=O,-1,11,0.31,0,4,39*,26,9
Fc1c(F)c(F)c(/C=N/NC(=S)Nc2cccnc2)c(F)c1F,-3,-4,-1.4,0,-1,40*,66*,19
CC(C)(C)c1ccc(NC(=O)Nc2ccc(F)cc2)cc1,2,10,-0.35,0,-18,-5,.,.
CN(Cc1ccccc1)C(=O)COC(=O)c1ccc(Cl)cc1N,-2,-10,-0.53,0,0,1,.,.
SMILES,S1P4 agonist,S1P3 antagonist,Dynein cargo inh,Hsp70 activator,MDM2 E3 inh,S1P4 antagonist,S1P4 antag cf,S1P1 antag
CCOC(=O)C1(Cc2cccc(F)c2)CCN(C(=O)C2CCCO2)CC1 (stereo not given),-1,-13,2,0,-8,4,.,.
CC1CCCC(NC(=O)CNCc2ccccc2F)C1C (stereo not given),1,-4,1,0,-10,2,.,.
O=[N+]([O-])c1cc(Cl)c(O)c2ncccc12,3,-18,0.13,0,-3,31*,62*,55*
CC(C)c1ccc(CN(C(=O)/C=C/c2ccco2)C2CCS(=O)(=O)C2)cc1 (stereo not given),0,-3,-0.54,.,-3,-9,.,.
O=C(O)C1CC=CCC1C(=O)Nc1ccccc1C(=O)N1CCN(c2ccc(Cl)cc2)CC1 (stereo not given),1,-6,-0.55,0,-2,-8,.,.
N#C/C(=C\c1ccccn1)c1nc2ccccc2s1,0,-4,8.2,0,-44,74*,36*,43*
Cc1ccc2cc(/C=C/C(=O)c3ccco3)c(Cl)nc2c1,-1,1,-0.94,.,-16,37*,68*,0
CC(=O)n1cc(N(C(=O)CCl)c2ccc(Cl)cc2)c2ccccc21,-3,12,-3.4,.,-7,60*,115*,41*
Cc1n[nH]c(C)c1N1C(=O)c2cccc3c(Br)ccc(c23)C1=O,1,.,-0.4,-1,2,70*,79*,93*
COc1ccc(C2C=C(c3ccc(C)cc3)Nc3ncnn32)cc1 (stereo not given),-5,.,3.3,0,-8,29*,43*,44*
COc1cc(CNC(=O)c2nc(Cn3nc(C)c(Br)c3C)no2)cc(OC)c1,0,-13,0.47,0,-11,-1,.,.
O=c1c(Cl)c(NCC2CCCO2)cnn1C12CC3CC(CC(C3)C1)C2 (stereo not given),-1,-9,0.77,0,-6,-3,.,.
CCCCOc1ccccc1C(=O)NCCCC(=O)O,-6,.,-0.43,0,-16,35*,-3,-2
CCN(CC)c1ccc2cc(NC(=O)CCC(=O)O)c(=O)oc2c1,2,34,-1.3,0,-27,32*,59*,45*
Cc1nc(-c2cc(C#N)c(Sc3ccc(Cl)cc3Cl)nc2C)cs1,0,-10,0.11,.,-2,10,.,.
C=CCn1c(C)c(C(C)=O)c(N2CCCC2)nc1=S,3,-45,-0.17,0,-7,13,.,.
CN(C)C=Nc1ccccc1C1C=NNC1=O (stereo not given),1,-5,-0.072,.,-10,-14,.,.
Cc1c(Cl)c([N+](=O)[O-])nn1Cc1ccc(C(=O)Nc2ccc(Cl)cn2)o1,0,-8,0.088,0,0,-17,.,.
COCC(=O)N1CCC(Oc2ccc(C(=O)NCCc3ccncc3)cc2)CC1,1,6,-0.62,0,0,-10,.,.

# Screens deposited in PubChem BioAssay by several laboratories.
